Assay results published in ChEMBL document CHEMBL4152257, “Discovery of novel β-carboline/acylhydrazone hybrids as potent antitumor agents and overcome drug resistance” (Eur J Med Chem, 2018).
pIC50: −log10 of the molar value.

Legend:
[1] = system: A2780/Taxol; assay: Antiproliferative activity against human A2780T cells after 48 to 72 hrs by MTT assay; type: functional, cell-based
Method in brief: (§1)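 Cells in log phase seeded and allowed to adhere, then exposed to graded compound concentrations for 48 h or 72 h; MTT added for a further 2-3 h, formazan dissolved in DMSO. IC50 taken from dose-response curves; mean ± SD of at least three independent experiments.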

[2] = system: MCF7; assay: Cell cycle arrest in human MCF7 cells assessed as accumulation at G2/M phase at 10 uM after 18 hrs by propidium iodide staining based flow cytometry (reference value: 9.98%); type: functional
[3] = system: NCI/ADR-RES; assay: Induction of apoptosis in human MCF7/ADR cells assessed as viable cells at 10 uM after 48 hrs by annexin V-FITC/PI dual staining based flow cytometry (reference value: 89.8%); type: functional; details: read-out: Activity
[4] = system: MCF7; assay: Cell cycle arrest in human MCF7 cells assessed as accumulation at S phase at 30 uM after 18 hrs by propidium iodide staining based flow cytometry (reference value: 44.80%); type: functional
[5] = system: A549; assay: Antiproliferative activity against human A549 cells after 48 to 72 hrs by MTT assay; type: functional, cell-based; method in brief: as §1
[6] = system: MCF7; assay: Induction of apoptosis in human MCF7 cells assessed as late apoptotic cells at 30 uM after 48 hrs by annexin V-FITC/PI dual staining based flow cytometry (reference value: 11.1%); type: functional
[7] = system: NCI/ADR-RES; assay: Induction of apoptosis in human MCF7/ADR cells assessed as early apoptotic cells at 3 uM after 48 hrs by annexin V-FITC/PI dual staining based flow cytometry (reference value: 2.72%); type: functional
[8] = system: NCI/ADR-RES; assay: Induction of apoptosis in human MCF7/ADR cells assessed as late apoptotic cells at 3 uM after 48 hrs by annexin V-FITC/PI dual staining based flow cytometry (reference value: 5.02%); type: functional
[9] = system: NCI/ADR-RES; assay: Induction of apoptosis in human MCF7/ADR cells assessed as viable cells at 3 uM after 48 hrs by annexin V-FITC/PI dual staining based flow cytometry (reference value: 89.8%); type: functional; details: read-out: Activity
[10] = Selectivity ratio of IC50 for HUVEC to IC50 for human A549/TR cells; type: toxicity; details: HUVEC versus A549/TR cells
[11] = system: MCF7; assay: Cell cycle arrest in human MCF7 cells assessed as accumulation at S phase at 100 uM after 18 hrs by propidium iodide staining based flow cytometry (reference value: 44.80%); type: functional
[12] = system: MCF7; assay: Antiproliferative activity against human MCF7 cells after 48 to 72 hrs by MTT assay; type: functional, cell-based; method in brief: as §1
[13] = system: MCF7; assay: Cell cycle arrest in human MCF7 cells assessed as accumulation at G0/G1 phase at 100 uM after 18 hrs by propidium iodide staining based flow cytometry (reference value: 45.22%); type: functional
[14] = Resistance index, ratio of IC50 for human A549/TR cells to IC50 for human A549 cells; type: functional
[15] = system: HUVEC; assay: Antiproliferative activity against HUVEC after 48 to 72 hrs by MTT assay; type: cell-based; details: Homo sapiens; method in brief: as §1
[16] = system: MCF7; assay: Induction of apoptosis in human MCF7 cells assessed as necrotic cells at 100 uM after 48 hrs by annexin V-FITC/PI dual staining based flow cytometry (reference value: 0.16%); type: functional
[17] = system: Mus musculus; assay: Toxicity in athymic nude Balb/C mouse xenografted with human H460 cells assessed as body weight loss at 100 mg/kg, po administered 3 times per week measured every 2 days; type: organism-based; details: in vivo, 48 h
Method in brief: (§2)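 Nude mice, 5-to-6-week-old females, given 5 × 10^6 H460 cells sc in right flank in HBSS; at 100 mm3 tumour volume randomized, 6 per group. Vehicle; oral 100 mg/kg three times weekly; or ip 30 mg/kg once weekly. Toxicity signs and mortality observed daily; body weight measured every 2 days.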

[18] = system: Raji; assay: Antiproliferative activity against human Raji cells at 1 uM after 48 to 72 hrs by MTT assay relative to control; type: functional
Method in brief: (§3)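 Single-concentration screen in the MTT proliferation assay: log-phase cells seeded and allowed to adhere, exposed to compound at 1 µM for 48 h or 72 h, MTT added for 2-3 h, formazan dissolved in DMSO; percent inhibition versus control.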

[19] = system: NCI/ADR-RES; assay: Induction of apoptosis in human MCF7/ADR cells assessed as late apoptotic cells at 30 uM after 48 hrs by annexin V-FITC/PI dual staining based flow cytometry (reference value: 5.02%); type: functional
[20] = system: MDA-MB-231; assay: Antiproliferative activity against human MDA-MB-231 cells at 1 uM after 48 to 72 hrs by MTT assay relative to control; type: functional; method in brief: as §3
[21] = system: MCF7; assay: Induction of apoptosis in human MCF7 cells assessed as necrotic cells at 30 uM after 48 hrs by annexin V-FITC/PI dual staining based flow cytometry (reference value: 0.16%); type: functional
[22] = system: MCF7; assay: Induction of apoptosis in human MCF7 cells assessed as late apoptotic cells at 10 uM after 48 hrs by annexin V-FITC/PI dual staining based flow cytometry (reference value: 11.1%); type: functional
[23] = system: NCI-H460; assay: Antiproliferative activity against human H460 cells at 1 uM after 48 to 72 hrs by MTT assay relative to control; type: functional; method in brief: as §3
[24] = system: MCF7; assay: Cell cycle arrest in human MCF7 cells assessed as accumulation at G2/M phase at 100 uM after 18 hrs by propidium iodide staining based flow cytometry (reference value: 9.98%); type: functional
[25] = system: MCF7; assay: Cell cycle arrest in human MCF7 cells assessed as accumulation at G0/G1 phase at 30 uM after 18 hrs by propidium iodide staining based flow cytometry (reference value: 45.22%); type: functional
[26] = system: MCF7; assay: Induction of apoptosis in human MCF7 cells assessed as early apoptotic cells at 3 uM after 48 hrs by annexin V-FITC/PI dual staining based flow cytometry (reference value: 11%); type: functional
[27] = system: MCF7; assay: Cell cycle arrest in human MCF7 cells assessed as accumulation at S phase at 3 uM after 18 hrs by propidium iodide staining based flow cytometry (reference value: 44.80%); type: functional
[28] = system: MCF7; assay: Induction of apoptosis in human MCF7 cells assessed as early apoptotic cells at 100 uM after 48 hrs by annexin V-FITC/PI dual staining based flow cytometry (reference value: 11%); type: functional
[29] = system: MCF7; assay: Induction of apoptosis in human MCF7 cells assessed as viable cells at 100 uM after 48 hrs by annexin V-FITC/PI dual staining based flow cytometry (reference value: 77.8%); type: functional; details: MCF7, 48 h, read-out: Activity
[30] = system: NCI/ADR-RES; assay: Induction of apoptosis in human MCF7/ADR cells assessed as late apoptotic cells at 100 uM after 48 hrs by annexin V-FITC/PI dual staining based flow cytometry (reference value: 5.02%); type: functional
[31] = system: MCF7; assay: Induction of apoptosis in human MCF7 cells assessed as late apoptotic cells at 3 uM after 48 hrs by annexin V-FITC/PI dual staining based flow cytometry (reference value: 11.1%); type: functional
[32] = system: NCI-H460; assay: Antiproliferative activity against human H460 cells after 48 to 72 hrs by MTT assay; type: functional, cell-based; method in brief: as §1
[33] = system: MCF7; assay: Induction of apoptosis in human MCF7 cells assessed as late apoptotic cells after 48 hrs by annexin V-FITC/PI dual staining based flow cytometry; type: functional, cell-based
[34] = system: Mus musculus; assay: Toxicity in athymic nude Balb/C mouse xenografted with human H460 cells assessed as effect on feeding behaviour at 100 mg/kg, po administered 3 times per week measured every 2 days; type: organism-based; details: in vivo, 48 h; method in brief: as §2

**Q.** With `N#Cc1ccc(COc2cccc(/C=N/NC(=O)c3cc4c(cn3)[nH]c3ccccc34)c2)cc1` as the compound, how does the pIC50 [1] read?
**A.** The pIC50 was 5.40.

**Q.** What about the Activity [2] of the same compound?
**A.** Its Activity is 7.57%.

**Q.** What about the viability at 10 µM [3] of the same compound?
**A.** Its viability at 10 µM is 70.1%.

**Q.** What about the Activity [4] of the same compound?
**A.** The Activity was 55.32%.

**Q.** And the pIC50 [5]?
**A.** Its pIC50 is 5.86.

**Q.** What about the Activity [6] of the same compound?
**A.** The Activity was 28.8%.

**Q.** What about the Activity [7] of the same compound?
**A.** The Activity was 2.44%.

**Q.** And the Activity [8]?
**A.** Its Activity is 7.2%.

**Q.** What about the viability at 3 µM [9] of the same compound?
**A.** The viability at 3 µM was 84.3%.

**Q.** What about the selectivity ratio [10] of the same compound?
**A.** The selectivity ratio was 28.3.

**Q.** What about the Activity [11] of the same compound?
**A.** The Activity was 53.88%.

**Q.** What about the pIC50 [12] of the same compound?
**A.** Its pIC50 is 5.99 to 6.03.

**Q.** What about the Activity [13] of the same compound?
**A.** Its Activity is 41.83%.

**Q.** What about the “Ratio IC50” value [14] of the same compound?
**A.** Its value is 2.28.

**Q.** And the pIC50 [15]?
**A.** Its pIC50 is 4.05.

**Q.** What about the Activity [16] of the same compound?
**A.** Its Activity is 0.76%.

**Q.** And the Activity [17]?
**A.** Its Activity is under 5%.

**Q.** And the inhibition at 1 µM [18]?
**A.** Its inhibition at 1 µM is 42.7%.

**Q.** What about the Activity [19] of the same compound?
**A.** The Activity was 21.9%.

**Q.** What about the inhibition at 1 µM [20] of the same compound?
**A.** The inhibition at 1 µM was 29.6%.

**Q.** And the Activity [21]?
**A.** Its Activity is 0.93%.

**Q.** What about the Activity [22] of the same compound?
**A.** The Activity was 20.1%.

**Q.** And the inhibition at 1 µM [23]?
**A.** The inhibition at 1 µM was 51%.

**Q.** And the Activity [24]?
**A.** Its Activity is 4.29%.

**Q.** And the Activity [25]?
**A.** Its Activity is 38.62%.

**Q.** And the Activity [26]?
**A.** The Activity was 15.3%.

**Q.** And the Activity [27]?
**A.** Its Activity is 56.12%.

**Q.** What about the Activity [28] of the same compound?
**A.** Its Activity is 13%.

**Q.** And the viability at 100 µM [29]?
**A.** Its viability at 100 µM is 47.2%.

**Q.** What about the Activity [30] of the same compound?
**A.** The Activity was 30.2%.

**Q.** What about the Activity [31] of the same compound?
**A.** The Activity was 17.6%.

**Q.** What about the pIC50 [32] of the same compound?
**A.** Its pIC50 is 5.76 to 5.79.

**Q.** And the Activity [33]?
**A.** Its Activity is “Dose-dependent effect”.

**Q.** And the Activity [34]?
**A.** The Activity was “Non-Toxic”.
